Measured values reported in ChEMBL document CHEMBL4732058, “Development of pyrene-based fluorescent ether lipid as inhibitor of SK3 ion channels” (Eur J Med Chem, 2021).
Active and inactive are the calls of the source. The rule behind the calls is not given here.

Key:
[1] = Fluorescence property of compound in egg-PC based liposomes assessed as liposomal integration at 0.2 uM added before liposome formation by fluorescence spectra analysis; type: physicochemical; details: artificial membrane
Outline: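 Pre-insertion: methanol stock (50 mM) added to egg-PC lipids before solvent evaporation, then liposomes formed; final compound 0.2 at lipid 8 or 40 (lipid/compound ratios 40 or 200).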

[2] = system: MDA-MB-435; experiment: Inhibition of cell migration in human MDA-MB-435 cells expressing SK3 channel at 0.3 uM measured after 24 hrs; type: functional
Outline: (§1)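 Transwell migration through […] pore inserts in 24-well plates, using MDA-MB-435s expressing endogenous SK3 (SK3+) or not (SK3-); DMSO stock 10 mM. Results relative to control, mean ± S.E.M.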

[3] = system: MDA-MB-435; experiment: Inhibition of cell migration in human MDA-MB-435 cells at 1 uM measured after 24 hrs; type: functional, cell-based; outline: as §1
[4] = system: MDA-MB-435; experiment: Inhibition of cell migration in human MDA-MB-435 cells expressing SK3 channel at 1 uM measured after 24 hrs; type: functional; outline: as §1
[5] = biological target: Small conductance calcium-activated potassium channel protein 3 (Homo sapiens) (UniProt Q9UGI6); experiment: Inhibition of SK3 (unknown origin) assessed as reduction in SK3 expression in presence of proteinase K
Outline: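 Cell-surface expression by proteinase K cleavage: cells incubated with or without […] proteinase K at 37 °C for 30 min, quenched with ice-cold PBS with 6 mM PMSF and 25 mM EDTA; western blot, full-length SK3 75 kDa, surface-cleaved band 55 kDa.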

[6] = system: MDA-MB-435; experiment: Cytotoxicity against human MDA-MB-435 cells at 1 uM incubated for 48 hrs by MTT assay; type: cell-based; details: mda-mb-435, 48 h
[7] = Drug uptake in plasma membrane of human MDA-MB-231 cells at 1 uM measured after 45 mins by fluorescence imaging analysis; type: ADME, cell membranes, Cell membrane; details: mda-mb-231, 0.75 h
[8] = Fluorescence property of compound in preformed egg-PC based liposomes assessed as liposomal integration at 0.2 uM by fluorescence spectra analysis; type: physicochemical; details: artificial membrane
Outline: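 Post-insertion: compound from methanol stock (50 mM) added to preformed, sonicated egg-PC liposomes; final compound 0.2 at lipid 8 or 40 (lipid/compound ratios 40 or 200).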

[9] = Drug uptake in human MDA-MB-231 cells at 1 uM after 2 hrs by fluorescence imaging analysis; type: ADME, cell-based; details: mda-mb-231, 2 h
Outline: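 Breast cancer cells seeded at 100.000 per 35 mm dish in serum-supplemented DMEM, treated 24 h after seeding; medium swapped to serum-free DMEM before adding compound. Wide-field microscope, 20× oil objective, excitation 340 nm, excimer emission imaged 468–552 nm; same field imaged every 15 min from 60 to 165 min after addition.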

[10] = biological target: Small conductance calcium-activated potassium channel protein 3 (Rattus norvegicus) (UniProt P70605); experiment: Inhibition of recombinant rat SK3 expressed in HEK293T cells assessed as reduction in channel current at 10 uM and holding potential at 0 mV by whole cell patch clamp method relative to control; type: cell-based
[11] = biological target: Small conductance calcium-activated potassium channel protein 3 (Rattus norvegicus) (UniProt P70605); experiment: Inhibition of recombinant rat SK3 expressed in HEK293 cells assessed as reduction in channel current at 10 uM and holding potential at 0 mV by whole cell patch clamp method relative to control; type: cell-based

Sequence of Small conductance calcium-activated potassium channel protein 3 (Rattus norvegicus) (P70605 whole entry): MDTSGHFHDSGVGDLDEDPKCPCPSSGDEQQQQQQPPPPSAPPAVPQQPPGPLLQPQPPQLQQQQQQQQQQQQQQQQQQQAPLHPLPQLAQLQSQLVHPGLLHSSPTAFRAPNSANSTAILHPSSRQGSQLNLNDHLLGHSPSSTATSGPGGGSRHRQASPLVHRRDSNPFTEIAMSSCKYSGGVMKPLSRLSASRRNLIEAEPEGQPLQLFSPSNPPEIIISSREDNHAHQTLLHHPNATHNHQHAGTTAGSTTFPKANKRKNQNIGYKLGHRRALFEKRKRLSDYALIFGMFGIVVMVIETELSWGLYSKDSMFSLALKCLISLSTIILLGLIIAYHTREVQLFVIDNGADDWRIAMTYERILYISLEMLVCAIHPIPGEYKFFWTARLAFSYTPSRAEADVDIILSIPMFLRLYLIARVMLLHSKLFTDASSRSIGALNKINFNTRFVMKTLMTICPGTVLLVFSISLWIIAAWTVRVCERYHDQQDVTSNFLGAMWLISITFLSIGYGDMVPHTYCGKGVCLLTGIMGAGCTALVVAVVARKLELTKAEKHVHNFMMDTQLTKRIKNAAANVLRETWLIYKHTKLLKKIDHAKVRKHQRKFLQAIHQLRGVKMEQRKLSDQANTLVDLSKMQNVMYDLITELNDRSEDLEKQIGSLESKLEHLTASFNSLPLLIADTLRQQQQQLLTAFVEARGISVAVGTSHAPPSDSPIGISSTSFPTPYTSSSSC
Sequence of Small conductance calcium-activated potassium channel protein 3 (Homo sapiens) (Q9UGI6 whole entry): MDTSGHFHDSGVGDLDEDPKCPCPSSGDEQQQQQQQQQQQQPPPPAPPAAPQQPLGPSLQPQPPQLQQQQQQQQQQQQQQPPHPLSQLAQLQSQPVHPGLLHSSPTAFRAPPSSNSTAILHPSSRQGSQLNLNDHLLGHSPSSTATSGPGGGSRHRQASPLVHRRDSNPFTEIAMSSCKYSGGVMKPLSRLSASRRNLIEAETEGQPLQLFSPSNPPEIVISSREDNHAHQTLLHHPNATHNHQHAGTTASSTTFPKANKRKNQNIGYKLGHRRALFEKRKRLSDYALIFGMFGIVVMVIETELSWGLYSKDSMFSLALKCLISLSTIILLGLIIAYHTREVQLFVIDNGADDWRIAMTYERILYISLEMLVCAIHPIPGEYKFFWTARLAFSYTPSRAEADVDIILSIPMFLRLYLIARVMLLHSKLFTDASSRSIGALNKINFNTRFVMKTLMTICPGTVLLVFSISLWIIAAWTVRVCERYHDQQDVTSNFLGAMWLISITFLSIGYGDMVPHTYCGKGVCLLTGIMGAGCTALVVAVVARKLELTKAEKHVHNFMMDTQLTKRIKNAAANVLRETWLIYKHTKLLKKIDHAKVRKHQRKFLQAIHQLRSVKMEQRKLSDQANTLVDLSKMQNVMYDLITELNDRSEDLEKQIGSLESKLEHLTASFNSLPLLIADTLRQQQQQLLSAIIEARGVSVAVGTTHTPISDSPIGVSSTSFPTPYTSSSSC

SMILES | Activity [1] | inhibition [2] | inhibition [3] | inhibition at 1 µM [4] | inhibition [5] | Activity [6] | Drug uptake [7] | Activity [8] | Drug uptake [9] | inhibition [10] | inhibition at 0.3 µM [2] | inhibition [11]
COC(COCCCCCCCCCCCc1ccc2ccc3cccc4ccc1c2c34)CO[C@@H]1O[C@H](CO)[C@@H](O[C@@H]2O[C@H](CO)[C@H](O)[C@H](O)[C@H]2O)[C@H](O)[C@H]1O (mixture of isomers) | Active | inactive | inactive | -32.5% | inactive | Non-Toxic | Active | Active | Active | – | – | –
COC(COCCCCc1ccc2ccc3cccc4ccc1c2c34)CO[C@@H]1O[C@H](CO)[C@@H](O[C@@H]2O[C@H](CO)[C@H](O)[C@H](O)[C@H]2O)[C@H](O)[C@H]1O (mixture of isomers) | Not Active | – | – | – | – | Non-Toxic | – | Not Active | – | inactive | – | –
COC(COCCCCCCCCCCCCCCCCc1ccc2ccc3cccc4ccc1c2c34)CO[C@@H]1O[C@H](CO)[C@@H](O[C@@H]2O[C@H](CO)[C@H](O)[C@H](O)[C@H]2O)[C@H](O)[C@H]1O (mixture of isomers) | Active | – | – | – | – | Non-Toxic | – | Active | – | inactive | – | –
CCCCCCCCCCCCCCCCOCC(CO[C@@H]1O[C@H](CO)[C@@H](O[C@@H]2O[C@H](CO)[C@H](O)[C@H](O)[C@H]2O)[C@H](O)[C@H]1O)OC (stereo not given in full) | – | – | – | – | inactive | – | – | – | – | – | 50% | 73%
